Results taken from ChEMBL document CHEMBL5661985, “In silico design of novel probes for the atypical opioid receptor MRGPRX2” (Nat Chem Biol, 2017).
Active and inactive are the calls of the source. No cut-off for these calls is given here.

Legend:
[1] = target: T1, Mas-related G-protein coupled receptor member X2 (Homo sapiens, UniProt Q96LB1); assay: Agonist activity at N-terminal Flag-tagged human MRGPRX2 receptor expressed in tetracycline-induced FLP-IN/T-REX 293 cells assessed as increase in intracellular calcium release by FLIPR assay; assay type: functional, cell-based
T1 sequence (Q96LB1 whole entry): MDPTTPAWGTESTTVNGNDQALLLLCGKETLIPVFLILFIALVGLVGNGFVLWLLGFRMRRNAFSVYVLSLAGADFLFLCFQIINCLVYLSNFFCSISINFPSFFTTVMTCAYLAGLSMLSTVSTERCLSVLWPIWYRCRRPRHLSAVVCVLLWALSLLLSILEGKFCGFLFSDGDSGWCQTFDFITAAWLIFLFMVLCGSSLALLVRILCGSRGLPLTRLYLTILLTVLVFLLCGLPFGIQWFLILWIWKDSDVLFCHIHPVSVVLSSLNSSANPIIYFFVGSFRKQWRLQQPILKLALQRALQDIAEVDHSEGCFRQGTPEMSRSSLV

[2] = target: T1, Mas-related G-protein coupled receptor member X2; assay: Agonist activity at MRGPRX2 (unknown origin) expressed in HTLA cells assessed as induction of beta-arrestin 2 recruitment incubated for 18 to 24 hrs by PRESTO-Tango assay; assay type: functional, cell-based
[3] = target: Pituitary adenylate cyclase-activating polypeptide type I receptor (Homo sapiens) (UniProt P41586); assay: Agonist activity at ADCYAP1 receptor (unknown origin)
In short: (§1)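 PRESTO-Tango β-arrestin2 recruitment; HTLA cells (HEK-T stably expressing β-arrestin2-TEV and tTA-dependent luciferase) transfected by calcium phosphate with receptor-Tango construct, replated next day at 20,000 cells/well; compounds in HBSS/20 mM HEPES/0.3% BSA pH 7.4, 18–24 h; Bright-Glo luminescence after 15 min RT, read as RLU; ≥2-fold over basal scored active.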

[4] = target: Alpha-1A adrenergic receptor (Homo sapiens) (UniProt P35348); assay: Agonist activity at ADRA1A receptor (unknown origin); assay type: functional; in short: as §1
[5] = target: Alpha-1B adrenergic receptor (Homo sapiens) (UniProt P35368); assay: Agonist activity at ADRA1B receptor (unknown origin); assay type: functional; in short: as §1
[6] = target: Alpha-1D adrenergic receptor (Homo sapiens) (UniProt P25100); assay: Agonist activity at ADRA1D receptor (unknown origin); assay type: functional; in short: as §1
Chain of Alpha-1D adrenergic receptor (Homo sapiens) (P25100 whole entry): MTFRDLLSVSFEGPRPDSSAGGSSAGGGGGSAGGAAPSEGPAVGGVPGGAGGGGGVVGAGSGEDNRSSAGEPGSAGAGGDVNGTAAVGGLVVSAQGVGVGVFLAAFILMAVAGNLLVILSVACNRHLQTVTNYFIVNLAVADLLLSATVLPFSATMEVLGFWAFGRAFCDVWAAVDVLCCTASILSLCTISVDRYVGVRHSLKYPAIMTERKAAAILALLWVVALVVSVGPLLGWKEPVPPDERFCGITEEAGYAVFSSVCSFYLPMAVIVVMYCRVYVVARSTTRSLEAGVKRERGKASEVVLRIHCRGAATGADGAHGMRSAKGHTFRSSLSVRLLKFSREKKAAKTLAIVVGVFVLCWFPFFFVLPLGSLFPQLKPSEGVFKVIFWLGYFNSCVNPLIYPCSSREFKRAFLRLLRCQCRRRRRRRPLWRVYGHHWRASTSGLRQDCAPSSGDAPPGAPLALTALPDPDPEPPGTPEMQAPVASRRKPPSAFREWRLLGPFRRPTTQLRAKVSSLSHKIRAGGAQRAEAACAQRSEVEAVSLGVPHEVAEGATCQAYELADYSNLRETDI

[7] = target: Alpha-2C adrenergic receptor (Homo sapiens) (UniProt P18825); assay: Agonist activity at ADRA2C receptor (unknown origin); in short: as §1
[8] = target: Beta-1 adrenergic receptor (Homo sapiens) (UniProt P08588); assay: Agonist activity at ADRB1 receptor (unknown origin); assay type: functional; in short: as §1
Chain of Beta-1 adrenergic receptor (Homo sapiens) (P08588 whole entry, looked up): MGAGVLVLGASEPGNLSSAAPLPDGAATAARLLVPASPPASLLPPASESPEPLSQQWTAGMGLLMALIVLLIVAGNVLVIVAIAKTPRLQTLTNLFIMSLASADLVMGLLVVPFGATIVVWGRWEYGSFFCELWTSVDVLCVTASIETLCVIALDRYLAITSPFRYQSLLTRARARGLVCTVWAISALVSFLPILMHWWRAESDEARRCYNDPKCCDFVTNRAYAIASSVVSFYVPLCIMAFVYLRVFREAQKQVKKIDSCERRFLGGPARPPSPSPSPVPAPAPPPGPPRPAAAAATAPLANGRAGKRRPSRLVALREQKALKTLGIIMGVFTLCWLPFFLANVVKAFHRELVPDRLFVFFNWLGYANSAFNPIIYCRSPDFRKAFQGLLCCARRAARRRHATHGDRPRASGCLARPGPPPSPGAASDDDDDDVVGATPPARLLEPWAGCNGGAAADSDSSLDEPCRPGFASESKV

[9] = target: Beta-3 adrenergic receptor (Homo sapiens) (UniProt P13945); assay: Agonist activity at ADRB3 receptor (unknown origin); assay type: functional; in short: as §1
Chain of Beta-3 adrenergic receptor (Homo sapiens) (P13945 whole entry, looked up): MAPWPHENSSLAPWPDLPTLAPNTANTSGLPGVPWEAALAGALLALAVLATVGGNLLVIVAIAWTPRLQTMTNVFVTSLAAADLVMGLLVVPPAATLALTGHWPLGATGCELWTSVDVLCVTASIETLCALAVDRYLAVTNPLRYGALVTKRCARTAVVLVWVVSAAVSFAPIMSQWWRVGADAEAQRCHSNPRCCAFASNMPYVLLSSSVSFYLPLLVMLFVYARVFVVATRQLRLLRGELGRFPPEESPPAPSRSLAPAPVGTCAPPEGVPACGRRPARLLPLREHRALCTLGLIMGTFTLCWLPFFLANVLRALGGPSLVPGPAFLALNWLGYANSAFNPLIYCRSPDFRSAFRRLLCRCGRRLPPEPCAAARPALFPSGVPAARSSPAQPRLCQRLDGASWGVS

[10] = target: Type-1 angiotensin II receptor (Homo sapiens) (UniProt P30556); assay: Agonist activity at AGTR1 receptor (unknown origin); assay type: functional; in short: as §1
Chain of Type-1 angiotensin II receptor (Homo sapiens) (P30556 whole entry): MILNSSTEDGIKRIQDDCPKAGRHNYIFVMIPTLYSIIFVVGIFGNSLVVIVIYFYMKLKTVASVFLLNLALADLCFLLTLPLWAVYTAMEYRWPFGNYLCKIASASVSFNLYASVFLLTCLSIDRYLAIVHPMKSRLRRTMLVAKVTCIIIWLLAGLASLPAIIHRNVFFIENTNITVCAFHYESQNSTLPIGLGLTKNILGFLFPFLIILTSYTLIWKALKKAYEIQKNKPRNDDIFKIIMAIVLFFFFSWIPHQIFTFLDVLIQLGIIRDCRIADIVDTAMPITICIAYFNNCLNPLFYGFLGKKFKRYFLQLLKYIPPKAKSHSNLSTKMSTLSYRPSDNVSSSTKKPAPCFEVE

[11] = target: Muscarinic acetylcholine receptor M2 (Homo sapiens) (UniProt P08172); assay: Agonist activity at CHRM2 receptor (unknown origin); assay type: functional; in short: as §1
Chain of Muscarinic acetylcholine receptor M2 (Homo sapiens) (P08172 whole entry): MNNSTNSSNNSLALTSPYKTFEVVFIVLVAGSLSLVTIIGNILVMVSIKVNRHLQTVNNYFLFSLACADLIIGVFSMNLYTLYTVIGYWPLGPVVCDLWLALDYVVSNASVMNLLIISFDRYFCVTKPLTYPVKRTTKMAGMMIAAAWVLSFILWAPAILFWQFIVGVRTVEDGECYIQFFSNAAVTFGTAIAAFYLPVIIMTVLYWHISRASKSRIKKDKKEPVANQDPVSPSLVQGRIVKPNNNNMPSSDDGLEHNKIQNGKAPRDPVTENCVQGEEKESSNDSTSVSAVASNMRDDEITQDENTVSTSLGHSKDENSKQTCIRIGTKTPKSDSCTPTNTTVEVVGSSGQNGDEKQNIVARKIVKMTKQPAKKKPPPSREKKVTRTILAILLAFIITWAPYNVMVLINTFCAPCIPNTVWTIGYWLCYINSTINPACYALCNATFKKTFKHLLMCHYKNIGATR

[12] = target: Cannabinoid receptor 2 (Homo sapiens) (UniProt P34972); assay: Agonist activity at CNR2 receptor (unknown origin); assay type: functional; in short: as §1
Chain of Cannabinoid receptor 2 (Homo sapiens) (P34972 whole entry): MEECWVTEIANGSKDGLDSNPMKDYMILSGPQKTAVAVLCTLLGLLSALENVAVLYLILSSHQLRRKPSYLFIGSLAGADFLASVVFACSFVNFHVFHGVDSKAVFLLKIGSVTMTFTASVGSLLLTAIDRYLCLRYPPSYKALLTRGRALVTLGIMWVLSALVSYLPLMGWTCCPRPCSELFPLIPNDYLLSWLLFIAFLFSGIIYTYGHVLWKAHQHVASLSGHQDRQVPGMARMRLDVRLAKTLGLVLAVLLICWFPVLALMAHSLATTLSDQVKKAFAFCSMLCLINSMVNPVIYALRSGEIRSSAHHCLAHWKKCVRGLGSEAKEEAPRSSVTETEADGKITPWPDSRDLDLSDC

[13] = target: D(4) dopamine receptor (Homo sapiens) (UniProt P21917); assay: Agonist activity at DRD4 receptor (unknown origin); assay type: functional; in short: as §1
[14] = target: Proteinase-activated receptor 2 (Homo sapiens) (UniProt P55085); assay: Agonist activity at F2R-L1 receptor (unknown origin); in short: as §1
Chain of Proteinase-activated receptor 2 (Homo sapiens) (P55085 whole entry): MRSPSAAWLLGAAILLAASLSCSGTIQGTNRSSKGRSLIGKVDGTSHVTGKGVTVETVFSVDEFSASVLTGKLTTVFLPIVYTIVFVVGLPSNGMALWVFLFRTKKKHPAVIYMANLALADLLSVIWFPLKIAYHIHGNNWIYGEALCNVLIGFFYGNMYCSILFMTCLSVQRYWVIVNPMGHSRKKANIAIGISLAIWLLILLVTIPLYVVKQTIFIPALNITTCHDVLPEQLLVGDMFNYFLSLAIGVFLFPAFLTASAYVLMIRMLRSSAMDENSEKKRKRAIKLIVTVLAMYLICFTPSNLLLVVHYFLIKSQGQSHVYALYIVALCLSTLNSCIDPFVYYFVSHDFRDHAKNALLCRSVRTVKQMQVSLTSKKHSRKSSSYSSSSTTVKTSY

[15] = target: Glucagon-like peptide 1 receptor (Homo sapiens) (UniProt P43220); assay: Agonist activity at GLP1R (unknown origin); assay type: functional; in short: as §1
[16] = target: Gastrin-releasing peptide receptor (Homo sapiens) (UniProt P30550); assay: Agonist activity at GRPR (unknown origin); assay type: functional; in short: as §1
[17] = target: G-protein coupled receptor 15 (Homo sapiens) (UniProt P49685); assay: Agonist activity at GPR15 receptor (unknown origin); assay type: functional; in short: as §1
Chain of G-protein coupled receptor 15 (Homo sapiens) (P49685 whole entry): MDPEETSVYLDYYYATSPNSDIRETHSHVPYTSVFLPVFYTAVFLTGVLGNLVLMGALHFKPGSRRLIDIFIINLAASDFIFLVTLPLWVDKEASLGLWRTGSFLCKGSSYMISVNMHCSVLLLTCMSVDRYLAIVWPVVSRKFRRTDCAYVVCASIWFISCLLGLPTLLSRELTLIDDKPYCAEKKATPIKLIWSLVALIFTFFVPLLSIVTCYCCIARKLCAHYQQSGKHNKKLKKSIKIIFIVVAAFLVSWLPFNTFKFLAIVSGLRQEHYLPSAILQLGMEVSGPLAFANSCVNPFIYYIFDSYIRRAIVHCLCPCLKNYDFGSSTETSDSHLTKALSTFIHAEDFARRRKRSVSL

[18] = target: Glucose-dependent insulinotropic receptor (Homo sapiens) (UniProt Q8TDV5); assay: Agonist activity at GPR119 receptor (unknown origin); assay type: functional; in short: as §1
[19] = target: Prosaposin receptor GPR37 (Homo sapiens) (UniProt O15354); assay: Agonist activity at GPR37 receptor (unknown origin); assay type: functional; in short: as §1
[20] = target: 5-hydroxytryptamine receptor 1A (Homo sapiens) (UniProt P08908); assay: Agonist activity at HTR1A receptor (unknown origin); assay type: functional; in short: as §1
Chain of 5-hydroxytryptamine receptor 1A (Homo sapiens) (P08908 whole entry): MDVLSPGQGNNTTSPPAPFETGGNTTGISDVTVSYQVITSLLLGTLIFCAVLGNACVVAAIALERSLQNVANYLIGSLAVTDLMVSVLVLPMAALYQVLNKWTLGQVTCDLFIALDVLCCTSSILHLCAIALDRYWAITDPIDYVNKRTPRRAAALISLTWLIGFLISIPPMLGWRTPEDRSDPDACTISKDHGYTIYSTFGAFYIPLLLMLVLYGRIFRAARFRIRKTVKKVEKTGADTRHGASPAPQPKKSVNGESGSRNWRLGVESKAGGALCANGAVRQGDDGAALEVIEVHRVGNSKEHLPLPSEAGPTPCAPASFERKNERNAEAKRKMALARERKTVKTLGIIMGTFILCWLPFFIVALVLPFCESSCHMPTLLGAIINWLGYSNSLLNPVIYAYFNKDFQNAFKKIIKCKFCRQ

[21] = target: Lutropin-choriogonadotropic hormone receptor (Homo sapiens) (UniProt P22888); assay: Agonist activity at LHCGR (unknown origin); assay type: functional; in short: as §1
[22] = target: Melanin-concentrating hormone receptor 2 (Homo sapiens) (UniProt Q969V1); assay: Agonist activity at MCHR2 receptor (unknown orgini); assay type: functional; in short: as §1
Chain of Melanin-concentrating hormone receptor 2 (Homo sapiens) (Q969V1 whole entry): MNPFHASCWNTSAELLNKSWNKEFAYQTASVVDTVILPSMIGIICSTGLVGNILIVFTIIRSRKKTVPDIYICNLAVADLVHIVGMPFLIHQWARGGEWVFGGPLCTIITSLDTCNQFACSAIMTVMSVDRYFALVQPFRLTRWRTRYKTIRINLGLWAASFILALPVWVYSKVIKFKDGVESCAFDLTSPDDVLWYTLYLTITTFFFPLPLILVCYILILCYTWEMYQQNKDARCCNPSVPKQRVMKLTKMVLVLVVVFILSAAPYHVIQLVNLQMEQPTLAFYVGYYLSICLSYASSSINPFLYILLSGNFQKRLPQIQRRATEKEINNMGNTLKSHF

[23] = target: 5-hydroxytryptamine receptor 2A (Homo sapiens) (UniProt P28223); assay: Agonist activity at HTR2 receptor (unknown origin); assay type: functional; in short: as §1
Chain of 5-hydroxytryptamine receptor 2A (Homo sapiens) (P28223 whole entry): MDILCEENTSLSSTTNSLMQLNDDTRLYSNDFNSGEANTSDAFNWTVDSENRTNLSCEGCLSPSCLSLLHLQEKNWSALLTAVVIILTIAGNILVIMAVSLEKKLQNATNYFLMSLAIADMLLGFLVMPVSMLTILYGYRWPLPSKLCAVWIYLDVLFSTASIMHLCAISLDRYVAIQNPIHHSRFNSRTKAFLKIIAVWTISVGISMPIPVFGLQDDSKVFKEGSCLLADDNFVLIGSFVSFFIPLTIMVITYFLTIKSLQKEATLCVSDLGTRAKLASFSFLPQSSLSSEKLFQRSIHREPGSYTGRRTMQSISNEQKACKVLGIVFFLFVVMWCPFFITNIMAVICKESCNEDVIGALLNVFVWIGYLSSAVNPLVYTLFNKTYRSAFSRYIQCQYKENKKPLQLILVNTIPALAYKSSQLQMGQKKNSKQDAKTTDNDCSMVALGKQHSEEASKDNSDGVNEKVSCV

[24] = target: T2, Mas-related G-protein coupled receptor member X2 (Homo sapiens) (UniProt Q96LB1); assay: Agonist activity at MRGPRX2 receptor in human LAD2 cells assessed as increase in degranulation incubated for 30 mins by beta-hexosaminidase assay; assay type: functional, cell-based; settings: filed as agonist
T2 sequence (whole entry): T1 sequence (Q96LB1 whole entry)
In short: (§2)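 β-Hexosaminidase release: LAD2 cells in fresh medium 18 h, washed in Tyrode's buffer pH 7.4, 10,000 cells/well; drug (single concentration or 8-point curve) added in triplicate, 30 min 37°C; supernatant and Triton X-100 lysate each reacted with NAG in citrate pH 4.5 for 90 min 37°C, stopped with carbonate pH 10, A405; % release = released/total ×100, minus vehicle.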

[25] = target: T2, Mas-related G-protein coupled receptor member X2 (Homo sapiens); assay: Agonist activity at N-terminal Flag-tagged human MRGPRX2 receptor expressed in tetracycline-induced FLP-IN/T-REX 293 cells assessed as increase in intracellular calcium release <100 uM by FLIPR assay; assay type: functional, cell-based; settings: filed as agonist
In short: (§3)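 FLIPR calcium: FLP-IN/T-REX HEK-293-T stable line with N-terminal FLAG codon-optimized receptor, induced 24 h with 1 μg/mL tetracycline in 1% dialyzed FBS (uninduced cells as control); FLIPR calcium dye plus 2.5 mM probenecid 1 h 37°C; 10 s baseline, then drug in HBSS/20 mM HEPES/probenecid pH 7.4, 16-point curve 10 μM to 0.003 nM; fluorescence 120 s; fold over basal, n=3 triplicate.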

[26] = target: T2, Mas-related G-protein coupled receptor member X2 (Homo sapiens); assay: Agonist activity at MRGPRX2 (unknown origin) expressed in HTLA cells assessed as induction of beta-arrestin 2 recruitment <100 uM incubated for 18 to 24 hrs by PRESTO-Tango assay; assay type: functional, cell-based; settings: filed as agonist, time 18-24 hrs
In short: (§4)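 β-arrestin2 recruitment by PRESTO-Tango: HTLA cells transiently transfected (calcium phosphate) with codon-optimized MRGPRX2-Tango (WT or point mutant) or MRGPRB2-Tango, plated next day 20,000 cells/well on poly-L-lysine; drug in HBSS/20 mM HEPES/0.3% BSA pH 7.4 for 18–24 h; Bright-Glo luminescence (RLU); curves n=3 in triplicate, mutants n=4 in triplicate.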

[27] = target: T2, Mas-related G-protein coupled receptor member X2 (Homo sapiens); assay: Agonist activity at N-terminal Flag-tagged human MRGPRX2 receptor expressed in tetracycline-induced HEK-T cells assessed as increase in intracellular calcium release by FLIPR assay; assay type: functional, cell-based; settings: HEK-T cell, filed as agonist; in short: as §3
[28] = target: T2, Mas-related G-protein coupled receptor member X2 (Homo sapiens); assay: Agonist activity at N-terminal Flag-tagged human MRGPRX2 receptor expressed in HEK-T cells assessed as increase in intracellular calcium release by FLIPR assay; assay type: functional, cell-based; settings: HEK-T cell; in short: as §3
HTLA [29] = assay: Agonist activity at MRGPRX2 E164D mutant (unknown origin) expressed in HTLA cells assessed as induction of beta-arrestin 2 recruitment incubated for 18 to 24 hrs by PRESTO-Tango assay; assay type: cell-based; settings: Homo sapiens, filed as agonist, time 18-24 hrs; in short: as §4
HTLA [30] = assay: Agonist activity at MRGPRX2 D184E mutant (unknown origin) expressed in HTLA cells assessed as induction of beta-arrestin 2 recruitment incubated for 18 to 24 hrs by PRESTO-Tango assay; assay type: cell-based; settings: Homo sapiens, time 18-24 hrs; in short: as §4
[31] = target: T2, Mas-related G-protein coupled receptor member X2 (Homo sapiens); assay: Agonist activity at MRGPRX2 receptor in human LAD2 cells assessed as increase in intracellular calcium release by FLIPR assay; assay type: functional, cell-based; settings: filed as agonist
In short: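 LAD2 human mast cells seeded 50,000/well in Tyrode's buffer with calcium dye, 1 h before drug; 10 s baseline, drug added, fluorescence followed 120 s; expressed as fold calcium release over baseline; n=3 in triplicate.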

[32] = target: T2, Mas-related G-protein coupled receptor member X2 (Homo sapiens); assay: Agonist activity at MRGPRX2 receptor in human LAD2 cells transfected with MRGPRX2 siRNA assessed as increase in degranulation incubated for 30 mins by beta-hexosaminidase assay; assay type: functional, cell-based
In short: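 LAD2 cells (1.2 million/well) transfected with 25 nM MRGPRX2 siRNA pool or non-targeting pool, 72 h; 200,000 cells taken for β-hexosaminidase assay with EC80 concentration of agonist, 30 min 37°C; knockdown checked by qRT-PCR on 1 million cells; fold change % degranulation versus DMSO; two-way ANOVA with Sidak test.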

[33] = target: T2, Mas-related G-protein coupled receptor member X2 (Homo sapiens); assay: Agonist activity at MRGPRX2 receptor in human LAD2 cells assessed as increase in degranulation incubated for 30 mins in presence of naloxone by beta-hexosaminidase assay; assay type: functional, cell-based; in short: as §2

Compound	EC50 ([1]; read-out: EC50) [µM]	EC50 ([2]; read-out: EC50) [µM]	Activity [3]	Activity [4]	Activity [5]	Activity [6]	Activity [7]	Activity [8]	Activity [9]	Activity [10]	Activity [11]	Activity [12]	Activity [13]	Activity [14]	Activity [15]	Activity [16]	Activity [17]	Activity [18]	Activity [19]	Activity [20]	further results
CN(C)[C@@H]1CCN(c2cc(-c3ccccc3)nc3ccnn23)C1 [(R)-ZINC-3573]	1	0.74	inactive	inactive	inactive	inactive	inactive	inactive	inactive	inactive	inactive	inactive	inactive	inactive	inactive	inactive	inactive	inactive	inactive	inactive	Activity [21]: inactive; Activity [22]: inactive; Activity [23]: inactive; Activity [24]: Active
CN(C)[C@H]1CCN(c2cc(-c3ccccc3)nc3ccnn23)C1 [(S)-ZINC-3573]	–	> 100	inactive	inactive	inactive	inactive	inactive	inactive	inactive	inactive	inactive	inactive	inactive	inactive	inactive	inactive	inactive	inactive	inactive	inactive	Activity [25]: Active; Activity [26]: Active; Activity [21]: inactive; Activity [22]: inactive; Activity [23]: inactive
CN1CC[C@@]23CCCC[C@@H]2[C@@H]1Cc1ccc(O)cc13 [DEXTRORPHAN]	6	4.3	–	–	–	–	–	–	–	–	–	–	–	–	–	–	–	–	–	–	EC50 ([1]; read-out: pEC50 (converted)): 3.89 µM; EC50 ([2]; read-out: pEC50 (converted)): 4.17 µM; Activity [27]: Active; Activity [28]: inactive; Activity (HTLA [29]): Active; Activity (HTLA [30]): inactive
CN1CC[C@]23c4c5ccc(O)c4O[C@H]2[C@@H](O)C=C[C@H]3[C@H]1C5 [MORPHINE]	7	6.4	–	–	–	–	–	–	–	–	–	–	–	–	–	–	–	–	–	–	EC50 ([2]; read-out: pEC50 (converted)): 6.17 µM; Activity (HTLA [29]): Active; Activity (HTLA [30]): inactive; Activity [31]: Active; Activity [24]: Active; Activity [32]: inactive; Activity [33]: inactive
